Bioassay records as filed in PubChem.
JNK3 inh – inhibitors of human JNK3 kinase. P53779. purified JNK3 kinase activity, HTS. inhibition, % at 8 µM. 60,000 tested, 0.61% active. AID 746; in the data active = inhibition above about 17%;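 note: 0% = DMSO and 100% = reference inhibitor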
HER2 expr 66K – inhibitors of human Her2 kinase expression; P04626; SKBR-3 HER2 protein level, AlphaScreen, 18-24 h; active compounds read low; HER2 level % of control, % at 10 µM; 65,000 tested, 0.69% active; AID 645;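 active = HER2 level under 5% of the carrier-only control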;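 note: 100% = DMSO carrier and 0% = 500 nM PU-H71 HSP90 inhibitor; lower value means stronger loss of Her2 protein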
Target sequence (P04626 whole entry, looked up): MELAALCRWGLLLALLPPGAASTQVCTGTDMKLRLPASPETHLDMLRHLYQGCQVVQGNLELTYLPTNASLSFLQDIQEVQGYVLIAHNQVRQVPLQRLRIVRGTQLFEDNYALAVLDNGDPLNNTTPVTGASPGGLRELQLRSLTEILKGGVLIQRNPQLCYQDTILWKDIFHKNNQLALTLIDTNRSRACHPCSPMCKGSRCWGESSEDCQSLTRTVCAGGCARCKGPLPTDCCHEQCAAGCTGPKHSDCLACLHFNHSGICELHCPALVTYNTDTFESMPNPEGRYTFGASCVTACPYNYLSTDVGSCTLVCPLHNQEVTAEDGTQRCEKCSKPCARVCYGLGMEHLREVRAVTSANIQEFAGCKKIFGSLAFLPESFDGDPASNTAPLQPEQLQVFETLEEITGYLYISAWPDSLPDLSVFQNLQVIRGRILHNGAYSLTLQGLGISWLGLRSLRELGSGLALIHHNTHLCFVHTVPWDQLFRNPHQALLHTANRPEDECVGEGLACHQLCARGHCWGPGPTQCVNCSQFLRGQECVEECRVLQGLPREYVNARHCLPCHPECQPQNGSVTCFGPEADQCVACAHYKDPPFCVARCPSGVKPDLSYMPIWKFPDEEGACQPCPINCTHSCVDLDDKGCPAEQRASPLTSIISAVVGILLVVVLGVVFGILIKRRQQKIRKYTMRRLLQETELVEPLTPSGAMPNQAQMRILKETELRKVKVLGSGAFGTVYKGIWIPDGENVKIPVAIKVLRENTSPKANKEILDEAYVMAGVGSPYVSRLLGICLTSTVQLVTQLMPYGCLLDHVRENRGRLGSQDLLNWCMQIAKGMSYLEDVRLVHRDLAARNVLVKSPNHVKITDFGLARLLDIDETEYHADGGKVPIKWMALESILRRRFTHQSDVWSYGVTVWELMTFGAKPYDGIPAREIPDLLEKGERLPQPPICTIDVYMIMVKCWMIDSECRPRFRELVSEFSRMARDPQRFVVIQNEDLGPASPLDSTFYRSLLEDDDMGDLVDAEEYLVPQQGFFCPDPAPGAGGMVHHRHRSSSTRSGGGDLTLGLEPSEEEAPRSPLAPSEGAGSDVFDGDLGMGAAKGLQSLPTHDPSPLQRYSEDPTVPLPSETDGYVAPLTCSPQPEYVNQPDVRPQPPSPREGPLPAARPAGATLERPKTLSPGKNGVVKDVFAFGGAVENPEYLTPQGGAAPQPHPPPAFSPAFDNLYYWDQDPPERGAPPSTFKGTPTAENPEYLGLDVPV
Jurkat tox 60K – cytotoxic compounds reducing Jurkat cell viability | 56,000 tested, 1.2% active | Jurkat E6.1 viability, ATP luminescence, 48 h | inhibition, % at 4 µM;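 active = inhibition above the mean inhibition of all tested compounds plus 3 SD, cut at about 28% in these data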
Hsp90 inh – displaces geldanamycin probe from tumor Hsp90; 64,000 tested, 0.35% active; NCI-N417 lysate Hsp90, Cy3B-geldanamycin FP displacement; inhibition, % at 30 µM; P07900;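 active = inhibition above 50%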;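 note: 0% = tracer plus lysate wells and 100% = tracer alone without lysate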
HEK293 NFkB inh – lowers PMA/ionomycin-induced NF-kB signal in HEK293 cells. inhibition, % at 3 µM. 62,000 tested, 0.21% active. HEK-293 NF-kB luciferase reporter, luminescence. AID 465;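 active = inhibition above the mean of all tested compounds plus 3 SD, cut at about 40% in these data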;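 note: 0% = stimulated DMSO wells and 100% = 10 µM reference inhibitor 5653914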
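System: NF-kB luciferase reporter HEK-293 cells | Replication: Single test | Control set: DMSO vs reference inhibitor | Evaluation: % inhibition | Schedule: 1 h pretreatment, 16 h stimulation, 37 °C | Probe or stimulus: PMA with ionomycin | Compound dosing: One dose, 3 µM | Detection: Luciferase luminescence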
AP ELISA ortho – alternative pathway complement inhibition, orthogonal assay; Human serum alternative complement pathway, LPS-coated ELISA, C3 deposition; tested in compound mixtures; inhibition, % at 5 µM; 62,000 tested, 0.08% active;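 active = inhibition above 30% in each of the two pooled mixtures holding the compound, so the lower value exceeds 30%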;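 note: 0% = serum in Mg-EGTA without compound and 100% = EDTA serum blank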
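Medium: diluted human serum in Mg2+-EGTA GVB++. Assay system: human serum complement alternative pathway, C3 deposition onto LPS. Also added: Plate-bound LPS. Technique: Anti-C3 ELISA, OD 450 nm. Measure: percent inhibition. Incubation: 1 h at 37 °C. Dosing: 5 µM each compound, pools of ten, 50 µM per pool.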
* hit, by the source's call; · = no result shown. An excerpt weighted towards active compounds, which were near 2.5% of everything screened.

SMILES | JNK3 inh | HER2 expr 66K | Jurkat tox 60K | Hsp90 inh | HEK293 NFkB inh | AP ELISA ortho
CCn1c2ccccc2c2nc3ccccc3nc21 | 4.3 | 98.5 | 2.1 | -5.2 | -2.4 | 14.9
COc1cc(OC)cc(-c2nnc(SCc3c(F)cccc3Cl)o2)c1 | 5.7 | 91.5 | 1.5 | 1.5 | 3.7 | 18.7
COC(=O)c1ccc(NC(=O)c2ccc(N(C)S(C)(=O)=O)cc2)cc1 | 1.3 | 73.6 | 30.9* | -0.7 | 26.5 | 11.0
O=C(O)c1ccc(COc2ccccc2Cl)cc1 | -0.4 | 124.8 | -3.0 | -3.3 | 1.0 | 6.6
COc1cc(C(=O)N2CCN(c3ccc(C)cc3C)CC2)cc(OC)c1OC | -7.4 | 75.5 | 90.8* | 0.9 | 25.3 | 5.9
COCCOC(=O)C1=C(C)N=C2SCCC(=O)N2C1c1cccc(Br)c1 (stereo unspecified) | 3.1 | 105.6 | -5.3 | -3.0 | 15.7 | -5.2
COc1cc(NC(=O)c2cc(C)on2)cc(OC)c1OC | -2.7 | 85.4 | 6.9 | -3.0 | 7.6 | 9.9
CC(C)c1ccc2oc(=O)cc(CN3CCN(c4ccc(F)cc4)CC3)c2c1 | -0.8 | 82.4 | 2.8 | -0.3 | 18.6 | 39.6*
O=S(=O)(c1ccc2ccccc2c1)N1CCCCC1 | 0.2 | 138.3 | -2.5 | -3.4 | 7.2 | 5.1
COCC(C)n1c(C)cc(C(=O)COC(=O)c2c(NC(C)=O)sc(C)c2C)c1C (stereo unspecified) | 1.2 | -11.0* | 3.5 | -3.3 | 25.4 | 4.1
COC(=O)c1ccc2c(c1)NC(=O)C(N1CCCC1)S2 (stereo unspecified) | · | 115.2 | · | -6.3 | 9.2 | -0.3
CCOc1ccc(NC(=O)C/C(N)=N/O)cc1 | -0.4 | -21.1* | 3.7 | -9.9 | 9.5 | -0.6
O=C(Nc1nc(-c2nc3ccccc3s2)cs1)c1ccc(S(=O)(=O)N2CCOCC2)cc1 | 0.3 | 74.2 | 50.0* | 1.3 | -15.9 | 22.9
CCn1ncc(C2=NOC(C(=O)NCc3ccc(OC)cc3)C2)c1C (stereo unspecified) | -2.8 | 70.5 | 39.0* | -3.3 | 11.5 | 12.3
COc1cc(N)c2nccc(Cl)c2c1 | · | · | · | 12.9 | · | ·
CCOC(=O)c1[nH]cnc1C(=O)O | -0.8 | 106.8 | -5.2 | -0.2 | 16.0 | 6.7
O=C(NCc1cccs1)c1nc2c(nnn2Cc2ccccc2Cl)c(=O)[nH]1 | -8.1 | 0.0* | 39.8* | -1.5 | 53.1* | -23.2
COc1ccc(OC)c(S(=O)(=O)Nc2ccc(C(N)=O)cc2)c1 | -1.7 | 139.4 | 4.6 | -4.1 | 16.1 | -7.0
CN1CCc2cc(Cl)c(O)cc2[C@@H](c2ccccc2)C1 | · | · | · | -0.5 | · | ·
CSc1cccc(NS(=O)(=O)c2ccc(F)cc2)c1 | 0.7 | 90.9 | 3.5 | -1.8 | 4.4 | 33.8*
COc1ccc(N2CCN(C(=O)CCNS(=O)(=O)c3ccc(Br)s3)CC2)cc1 | -2.8 | 83.5 | 4.9 | -0.6 | 5.5 | -5.6
O=C(c1cc2ccccc2oc1=O)N(Cc1ccc2c(c1)OCO2)Cc1ccco1 | 6.4 | 99.2 | -1.6 | 1.0 | 7.5 | 7.2
O=C(Nc1nnc(-c2cccs2)o1)c1cccc(Oc2ccccc2)c1 | -5.2 | 90.6 | 9.6 | 3.1 | 6.4 | 4.2
CCc1ccc2c(COC(=O)c3n[nH]c4ccccc34)cc(=O)oc2c1 | 20.8* | 88.3 | 12.4 | -2.0 | 6.0 | 19.5
O=C(Nc1nc(-c2ccccn2)cs1)C1CC1 | 2.1 | 112.9 | 6.1 | 1.7 | -5.6 | -9.2
SMILES | JNK3 inh | HER2 expr 66K | Jurkat tox 60K | Hsp90 inh | HEK293 NFkB inh | AP ELISA ortho
CCOC(=O)Nc1ccc2c(c1)N(C(=O)OC)c1ccccc1CC2 | 8.0 | 51.8 | 65.9* | -0.8 | 17.4 | 5.0
CCOC(=O)N1CCN(c2c(NCc3ccccc3OC)c(=O)c2=O)CC1 | 0.5 | 75.6 | 0.8 | -2.2 | 5.1 | 2.1
CS(=O)(=O)N1CCN(c2ccccc2NC(=O)CSc2ccc(Cl)cc2)CC1 | 20.6* | 93.0 | 7.8 | -4.0 | 10.1 | 13.7
C=CCSC1=N/C(=C\C=C\c2ccco2)C(=O)S1 | 8.8 | 2.1* | -3.7 | -9.1 | 14.1 | ·
COC(=O)c1ccc(Cn2c(O)c(N=O)c3ccccc32)o1 | 20.4* | 107.2 | · | -6.0 | · | ·
Cc1cc(C)n(S(=O)(=O)c2cccc(Cl)c2Cl)n1 | -2.8 | 118.0 | 10.7 | -4.2 | 0.7 | 7.2
